{
  "source": "ChEMBL document CHEMBL1158063",
  "about": "“Awajanomycin, a Cytotoxic gamma-lactone-delta-lactam metabolite from marine-derived Acremonium sp. AWA16-1” (J Nat Prod, 2006)",
  "key": {"A549 [1]": {"tested_on": "A549", "experiment": "Cytotoxicity against human A549 cells after 72 hrs up to 125 ug/mL by alamar blue assay", "type": "functional, cell-based", "procedure,_shortened": "(§1)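 A549 lung adenocarcinoma cells in DMEM with 10% FBS were seeded at 8 × 10^3 cells/well and preincubated 14 h at 37 °C under 5% CO2. Serially diluted samples were then added for 72 h. Alamar Blue was added for a further 4 h, and viability was read as absorbance at 590 nm.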"}, "Escherichia coli": {"tested_on": "Escherichia coli", "experiment": "Antimicrobial activity against Escherichia coli IFO 3301 at 50 ug/disk after 48 hrs by paper disk method", "type": "functional, organism-based", "procedure,_shortened": "(§2)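 Paper disk diffusion on nutrient broth agar plates seeded with the test strain. Sample loaded at 50 µg per 6 mm disk, air-dried, and placed on the agar surface. Growth-inhibition zone measured after 48 h incubation at 30 °C.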"}, "Bacillus subtilis": {"tested_on": "Bacillus subtilis", "experiment": "Antimicrobial activity against Bacillus subtilis IFO 3134 at 50 ug/disk after 48 hrs by paper disk method", "type": "functional, organism-based", "procedure,_shortened": "as §2"}, "Staphylococcus aureus": {"tested_on": "Staphylococcus aureus", "experiment": "Antimicrobial activity against Staphylococcus aureus IFO 12732 at 50 ug/disk after 48 hrs by paper disk method", "type": "functional, organism-based", "procedure,_shortened": "as §2"}, "[2]": {"tested_on": "Leeuwenhoekiella marinoflava", "experiment": "Antimicrobial activity against Cytophaga marinoflava IFO 14170 at 50 ug/disk after 48 hrs by paper disk method", "type": "functional, organism-based", "procedure,_shortened": "(§3)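 Paper disk method on marine broth agar seeded with the marine strain. Each 6 mm disk was loaded with 50 µg sample, air-dried, and laid on the plate. Inhibition zone read after 48 h at 30 °C.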"}, "Alphaproteobacteria": {"tested_on": "Alphaproteobacteria", "experiment": "Antimicrobial activity against Alphaproteobacteria MBIC3368 at 50 ug/disk after 48 hrs by paper disk method", "type": "functional, organism-based", "procedure,_shortened": "as §3"}, "Candida albicans": {"tested_on": "Candida albicans", "experiment": "Antimicrobial activity against sCandida albicans IFO 1060 at 50 ug/disk after 48 hrs by paper disk method", "type": "functional, organism-based", "procedure,_shortened": "as §2"}, "Salinivibrio costicola": {"tested_on": "Salinivibrio costicola", "experiment": "Antimicrobial activity against sSalinivibrio costicola ATCC 33508 at 50 ug/disk after 48 hrs by paper disk method", "type": "functional, organism-based", "procedure,_shortened": "as §3"}, "A549 [3]": {"tested_on": "A549", "experiment": "Cytotoxicity against human A549 cells after 72 hrs by alamar blue assay", "type": "functional, cell-based", "conditions": "A549, 72 h", "procedure,_shortened": "as §1"}},
  "note": "Calls of active or inactive are those of the source. The rule behind the calls is not given here.",
  "data": [
    {"smiles": "CCCCCCCC(O)/C=C/[C@@H]1[C@H](O)[C@@H](C)NC(=O)[C@]1(O)C(=O)O", "note": "(some centres undefined)", "values": [
      {"measurement": "Activity", "setting": "A549 [1]", "value": "inactive"},
      {"measurement": "Activity", "setting": "Escherichia coli", "value": "inactive"},
      {"measurement": "Activity", "setting": "Bacillus subtilis", "value": "inactive"},
      {"measurement": "Activity", "setting": "Staphylococcus aureus", "value": "inactive"},
      {"measurement": "Activity", "setting": "[2]", "value": "inactive"},
      {"measurement": "Activity", "setting": "Alphaproteobacteria", "value": "inactive"},
      {"measurement": "Activity", "setting": "Candida albicans", "value": "inactive"},
      {"measurement": "Activity", "setting": "Salinivibrio costicola", "value": "inactive"}
    ]},
    {"smiles": "CCCCCCCC(O)/C=C/[C@@H]1[C@H](O)[C@@H](C)NC(=O)[C@]1(O)CO", "note": "(some centres undefined)", "values": [
      {"measurement": "IC50", "setting": "A549 [3]", "value": 46.4, "unit": "µg/mL"},
      {"measurement": "Activity", "setting": "Escherichia coli", "value": "inactive"},
      {"measurement": "Activity", "setting": "Bacillus subtilis", "value": "inactive"},
      {"measurement": "Activity", "setting": "Staphylococcus aureus", "value": "inactive"},
      {"measurement": "Activity", "setting": "[2]", "value": "inactive"},
      {"measurement": "Activity", "setting": "Alphaproteobacteria", "value": "inactive"},
      {"measurement": "Activity", "setting": "Candida albicans", "value": "inactive"},
      {"measurement": "Activity", "setting": "Salinivibrio costicola", "value": "inactive"}
    ]},
    {"smiles": "CCCCCCCC(O)/C=C/[C@@H]1[C@@H]2OC(=O)[C@@]1(O)C(=O)N[C@@H]2C", "note": "(some centres undefined) [AWAJANOMYCIN]", "values": [
      {"measurement": "IC50", "setting": "A549 [3]", "value": 27.5, "unit": "µg/mL"},
      {"measurement": "Activity", "setting": "Escherichia coli", "value": "inactive"},
      {"measurement": "Activity", "setting": "Bacillus subtilis", "value": "inactive"},
      {"measurement": "Activity", "setting": "Staphylococcus aureus", "value": "inactive"},
      {"measurement": "Activity", "setting": "[2]", "value": "inactive"},
      {"measurement": "Activity", "setting": "Alphaproteobacteria", "value": "inactive"},
      {"measurement": "Activity", "setting": "Candida albicans", "value": "inactive"},
      {"measurement": "Activity", "setting": "Salinivibrio costicola", "value": "inactive"}
    ]}
  ]
}
